# Measurements from different studies.
# Ephx2: Bifunctional epoxide hydrolase 2 (Ephx2, Mus musculus, UniProt P34914)
# APC: Adenomatous polyposis coli protein (APC, Homo sapiens, UniProt P25054)
# AMY1A: Alpha-amylase 1A (AMY1A, Homo sapiens, UniProt P0DUB6)
# EGFR: Epidermal growth factor receptor (EGFR, Homo sapiens, UniProt P00533)
Compound,target,test,IC50
O=C(Nc1ccc(-c2ccnc3ccccc23)cc1)C1CCN(S(=O)(=O)c2ccccc2Cl)CC1,Ephx2,"enzyme activity, inhibitor, fluorescence",28.6 nM
Cc1ccc2c(-c3cc4c(CN5CCN(Cc6ccccn6)CC5)cnc(C)c4o3)cc(=O)oc2c1,"Epidermal growth factor receptor (EGFR, Homo sapiens, UniProt P00533, C797S/L858R/T790M)","enzyme activity, inhibitor, ADP detection",5.77 nM
CC(C)C[C@H](NC(=O)[C@H](Cc1ccc2ccccc2c1)NC(=O)[C@H](CCC(=O)O)NC(=O)c1cccc(C(F)(F)F)c1)C(=O)NC1CC1c1ccccc1 (stereo partly drawn),APC,"ligand displacement, FP",10700 nM
Oc1ccc([C@@H]2c3c(O)cc(O)cc3[C@@H]3c4c(cc(O)cc4[C@H]2[C@@H]2c4cc(O)cc5c4[C@@H](c4cc(O)cc(O)c4[C@H]2c2ccc(O)cc2)[C@H](c2ccc(O)cc2)O5)O[C@H]3c2ccc(O)cc2)cc1,AMY1A,"enzyme activity, inhibitor",33700 nM
O=C(Nc1ccc(-c2cnc3ccccc3c2)cc1)C1CCN(S(=O)(=O)c2ccccc2Cl)CC1,Ephx2,"enzyme activity, inhibitor, fluorescence",116 nM
C=CC(=O)Nc1cc2c(Nc3ccc(OCc4ccccn4)c(Cl)c3)ncnc2cc1OCCN1CCOCC1,"Epidermal growth factor receptor (EGFR, Homo sapiens, UniProt P00533, L858R/T790M)","enzyme activity, inhibitor",1.5 nM
CC(C)C[C@H](NC(=O)[C@H](Cc1ccc2ccccc2c1)NC(=O)[C@H](CCC(=O)O)NC(=O)c1ccccc1)C(=O)NC1CC1c1ccccc1 (stereo partly drawn),APC,"ligand displacement, FP",77600 nM
Cc1ncc(CN2CCc3ccccc3C2)c2cc(C(=O)c3ccc4c(c3)OCCO4)oc12,EGFR,"enzyme activity, inhibitor, ADP detection",12.9 nM
CC(C)C[C@H](NC(=O)[C@H](Cc1ccc2ccccc2c1)NC(=O)[C@H](CCC(=O)O)NC(=O)c1ccccn1)C(=O)NC1CC1c1ccccc1 (stereo partly drawn),APC,"ligand displacement, FP",30200 nM
Cc1ncc(CN2CCN(Cc3ccccn3)CC2)c2cc(C(=O)c3ccc4c(c3)OCCO4)oc12,EGFR,"enzyme activity, inhibitor, ADP detection",40.5 nM
CC(C)C[C@H](NC(=O)[C@H](Cc1ccc2ccccc2c1)NC(=O)[C@H](CCC(=O)O)NC(=O)c1ccnc(Cl)n1)C(=O)NC1CC1c1ccccc1 (stereo partly drawn),APC,"ligand displacement, FP",4270 nM
Cc1c(Cc2ccccc2)c(=O)oc2c(C)c(OCC(=O)NN=Cc3ccco3)ccc12,EGFR,"enzyme activity, inhibitor, ATP luminescence",559 nM
CC(C)C[C@H](NC(=O)[C@H](Cc1ccc2ccccc2c1)NC(=O)[C@H](CCC(=O)O)NC(=O)C1CCCCC1)C(=O)NC1CC1c1ccccc1 (stereo partly drawn),APC,"ligand displacement, FP",21900 nM
O=C(Nc1ccc(-c2cccc3ncccc23)cc1)C1CCN(S(=O)(=O)c2ccccc2Cl)CC1,Ephx2,"enzyme activity, inhibitor, fluorescence",17.2 nM
OC[C@H]1O[C@@H](Oc2cc3c4c(c2)[C@@H]([C@@H]2c5cc(O)cc6c5[C@@H](c5cc(O)cc(O)c5[C@H]2c2ccc(O)cc2)[C@H](c2ccc(O)cc2)O6)[C@H](c2ccc(O)cc2)c2c(O)cc(O)cc2[C@H]4[C@H](c2ccc(O)cc2)O3)[C@H](O)[C@@H](O)[C@@H]1O,AMY1A,"enzyme activity, inhibitor",> 100000 nM
